# Screening results as filed in PubChem.
# Hits are enriched below; roughly 3.9% of the tested compounds scored in any of these assays.
# HCV core dimer = blocks dimerization of HCV core protein; TR-FRET GST/Flag-core106 dimerization, 1536-well; inhibition, % at 5 µM; 0.33% of 300,000 active;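 active = inhibition above the mean of all tested compounds plus 3 SD, set per screening campaign, cut at about 45% in these data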
#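 Assay system – GST-tagged and Flag-tagged HCV core protein residues 1-106 · Quantity – core106 proteins, GST 13.5 nM and Flag 17 nM · Benchmarks – unlabelled core106 and no-GST-core106 wells · Read-out basis – percent inhibition of core106 dimerization signal · Detection – time-resolved FRET, ex 340 nm, em 617 and 671 nm · Schedule – 4 h at 22.5 °C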
# HSP90 inh = blocks HSP90-mediated luciferase refolding in reticulocyte lysate | inhibition, % at 5.6 µM | Rabbit reticulocyte lysate, luciferase refolding luminescence, 3 h | 0.91% of 290,000 active;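 active = inhibition above the screen-wide mean plus 3 SD, computed separately per campaign, cut at about 16% in these data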;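 also: inhibitors lower the luminescence because luciferase stays unfolded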
# HSF1 inhib = HSF1 inhibition; NIH3T3-HGL HSE-luciferase, MG132-induced, luminescence 8 h; stronger effect = lower value; activity change, negative = inhibition, % at 7.5 µM (by protocol); 0.77% of 300,000 active;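 active = more than half of replicate wells show activity change below -50%, luminescence cut by over half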;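 also: luciferase reports HSF-1 transcriptional activity via heat shock element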
# HSF-1 act = increases HSF-1 driven luciferase reporter signal. activation, % at 9 µM. 1.7% of 300,000 active. NIH3T3-HGL HSF-1 luciferase reporter, MG132, 8 h; 100% = twice DMSO control signal. AID 504408;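 active = mean replicate activation of at least 50% with a set share of replicates each reaching 50%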
# HCV NS3 hel inh = blocks Hepatitis C virus NS3 helicase unwinding. NS3 helicase DNA unwinding, Cy5 molecular beacon fluorescence. inhibition, % at 10.9 µM. 0.56% of 290,000 active;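 active = inhibition above the mean of all tested compounds plus 3 SD, set per campaign, cut at about 35% in these data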
#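 Assay system: hepatitis C virus NS3 helicase domain fragment enzyme. Also added: annealed dual-labelled DNA beacon duplex, ATP-started. Timing: 1 h reaction at 25 °C, ATP-initiated. Technique: Cy5 fluorescence at 0 and 60 min, beacon hairpin quenching. Evaluation: % inhibition of unwinding. Replication: one well per compound.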
# DNA FID counter = displaces DNA intercalator in HCV helicase counter-screen | DNA fluorescent intercalator displacement, fluorescence | AID 1845 | 0.17% of 290,000 active | inhibition, % at 7.9 µM; in the data active = inhibition above about 37%;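 also: higher means more ethidium bromide displaced from hairpin DNA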
# A number is an active result; n = inactive; x = no result shown.
SMILES,HCV core dimer,HSP90 inh,HSF1 inhib,HSF-1 act,HCV NS3 hel inh,DNA FID counter
COc1ccc(C(=O)CC(=O)C(=O)Nc2ccccc2OC)cc1,n,n,n,n,n,n
CCOC(=O)c1c(N)sc2c1CCSC2,55,n,n,n,n,n
COc1ccccc1CCC(=O)OCC(=O)Nc1cccc(S(=O)(=O)N2CCOCC2)c1,n,x,-63,n,x,x
CCOC(=O)c1ccc(NS(=O)(=O)c2cnc[nH]2)cc1,n,n,n,n,n,n
Cc1c(Cl)cccc1NC(=O)CSc1nc2c(c(=O)[nH]1)CCCC2,n,n,n,60,n,n
COC(=O)c1ccc(CN2CCN(C3CCCCC3)C(CCO)C2)cc1 (stereo unspecified),n,n,-64,n,n,n
O=C(NCC(=O)N1CCCCCC1)c1ccc(Cl)cc1,n,n,n,n,n,n
Cn1c(=O)c2c([nH]c(=S)n2Cc2ccc(Cl)cc2)n(C)c1=O,n,n,n,n,n,n
COc1ccc(C(=O)NCCc2c[nH]c3ccccc23)cc1,n,n,n,n,n,n
COc1ccc(C(NC(=O)c2c(F)c(F)c(F)c(F)c2F)c2ccccc2)cc1 (stereo unspecified),n,n,n,53,n,n
CCCCn1c(N)c(N(CCC(C)C)C(=O)C2CCN(C(=O)c3ccccc3C)CC2)c(=O)[nH]c1=O,n,x,n,n,x,x
COc1ccccc1C(=O)Nc1nc2cc3c(cc2s1)OCO3,n,n,n,54.0,n,n
COc1ccc(NC(=O)NNC(=O)c2cc3occc3n2C)c(OC)c1,n,n,n,133,n,n
Cc1ccc2[nH]c(O)c(N=Nc3ccccc3C)c2c1,n,n,-63,n,n,n
CCCC1CCC(C(=O)n2nc(N)c3cc4ccc(OC)cc4nc32)CC1 (stereo unspecified),n,n,n,n,n,n
S=C(c1ccc(-c2ccc(Br)cc2)o1)N1CCCCC1,n,n,n,62,n,n
CC(/C=N/NC(=O)Cn1cnc2ccccc21)=C\c1ccccc1,n,n,-66,n,n,n
COc1cccc(/C=C(\C#N)c2nc3ccccc3[nH]2)c1OCC(=O)O,n,n,-64,n,n,n
O=C(NC1=NCCS1)c1ccc(OCC2CCCO2)cc1 (stereo unspecified),n,n,n,n,n,n
COc1cc(NC(=O)c2cc(-c3ccc4c(c3)OCO4)on2)cc(OC)c1OC,n,n,n,n,n,n
c1ccc2sc(-c3ccncc3)nc2c1,n,n,x,x,n,n
CC(=O)c1cccc(NC(=O)Nc2cc3sccc3n2C)c1,51,n,n,n,n,n
CSC1=NCCN1S(=O)(=O)c1ccc2ccccc2c1,n,n,n,n,n,n
C=CCn1c(CCNC(=O)c2ccc(Cl)c(Cl)c2)nnc1SCCOc1ccc(OC)cc1,n,n,n,128,n,n
COc1ccc(Nc2nc(NCc3ccco3)nc(N)c2[N+](=O)[O-])cc1,n,n,n,66,n,n
SMILES,HCV core dimer,HSP90 inh,HSF1 inhib,HSF-1 act,HCV NS3 hel inh,DNA FID counter
COc1ccc(-c2cc(C(=O)O)c3ccccc3n2)c(OC)c1,n,n,n,n,n,n
CN1CCN(c2ccc(NC(=O)Cc3ccccc3)cc2)CC1,n,n,n,n,n,n
O=C(CCc1nc(-c2cccs2)no1)NCc1ccc(F)cc1Cl,n,n,-85,n,n,n
CCCn1c(=O)[nH]c(=O)c2c1nc(-c1ccccc1OC(F)F)n2CCOC,n,n,n,53,n,n
O=C(NCC1CCCO1)c1nn2c(C(F)(F)F)cc(-c3ccco3)nc2c1Cl (stereo unspecified),n,n,n,n,n,n
Cc1ccc(C)c(NC(=O)CCN2CCC(C)CC2)c1,n,n,n,n,n,n
COc1ccc(CC(=O)O/N=C(\N)Cc2ccc([N+](=O)[O-])cc2)cc1,n,n,n,n,n,n
CCOC(=O)/C(C#N)=C/c1c(Oc2cc(C)cc(C)c2)nc2ccccn2c1=O,n,n,n,n,n,n
COc1ccc(C(=O)c2c(C)c3ccccc3n2CC(O)CNC(C)C)cc1 (stereo unspecified),n,n,n,n,n,37
COC(=O)CN1C(=O)N/C(=C/c2cc(OC)c(OC)cc2C)C1=O,n,n,n,n,n,n
CCC1COCCS(=O)(=O)N1Cc1ccccc1C (stereo unspecified),n,n,-61,n,n,n
COC(=O)/C(=C\Nc1ccccc1N)c1ncc(C(F)(F)F)cc1Cl,n,n,n,138,n,n
COc1cc(C2NC(=O)CS2)cc(OC)c1OC (stereo unspecified),n,n,n,n,n,n
COc1ccc(Cl)cc1NC(=O)CN(C)C(=O)C12CC3CC(CC(Cl)(C3)C1)C2,x,n,n,n,n,n
C/C(=N\NC(=O)c1cccc(N/N=C(\C)c2ccco2)c1)c1ccco1,x,n,n,n,n,n
COc1ccc(-c2cc(C(=O)N3CCCCCC3)c3ccccc3n2)c(OC)c1,n,n,n,79,n,n
CSc1ccc(C(=O)C2CCCN(C(=O)CN3CCOC3=O)C2)cc1 (stereo unspecified),x,n,n,n,n,n
CN(C)c1ccc(NC(=O)/C=C/c2ccccc2Cl)cc1,n,n,n,54,n,n
O=C(COC(=O)c1ccco1)NCc1ccco1,n,n,n,n,n,n
CCCCNC(=O)c1onc(CSc2cccc(Cl)c2)c1C(=O)O,n,n,-68,n,n,n
COC(=O)CCC(=O)NNC(=O)c1cccc(Br)c1,n,n,-66.6,n,n,n
Cc1ccc(C)c2[nH]c(=O)c(C(c3nnnn3CCc3ccccc3)N3CCOCC3)cc12 (stereo unspecified),n,n,n,n,n,n
COc1ccc(N=Cc2c(O)[nH]c3ccccc23)cc1,n,n,n,63.2,n,n
O=C(Nc1ccccc1O)c1cccc(S(=O)(=O)Nc2ccccc2O)c1,n,x,n,123,x,x
COc1ccc(C2c3c(ncn(CCCO)c3=N)Oc3ccc4ccccc4c32)cc1OC (stereo unspecified),n,n,n,n,n,n
O=C(NC(NC(=S)Nc1ccccc1C(=O)O)C(Cl)(Cl)Cl)c1cccc([N+](=O)[O-])c1 (stereo unspecified),n,n,n,n,n,n
O=C(Nc1ccc(Nc2ccccc2)cc1)c1cccc(F)c1,n,n,n,67,n,n
O=C1/C(=C\c2ccco2)SC(=S)N1c1ccc(O)cc1,n,n,n,n,n,n
COc1cccc(-n2c(N)c(-c3nc4ccccc4[nH]3)sc2=S)c1,n,n,-55,n,n,n
CCc1ccccc1NC(=O)COc1cccc2ccc(C)nc12,n,n,-77.4,n,n,n
